How the values were obtained:
[1] = target: α-tocopherol transfer protein (α-TTP); conditions: cited from earlier work
[2] = Dual polarization interferometry of protein adsorption to immobilized bilayer; type: binding; conditions: for Ads^mut/Ads^wt (0.50 μM injection): 0.50 μM protein injection; for Ads^mut/Ads^wt (1.0 μM injection): 1.0 μM protein injection
Procedure, shortened: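 Recombinant α-TTP (E. coli BL21(DE3), glutathione affinity, thrombin-cleaved) was dialysed 1 h at 4 °C into pH 7.4 phosphate/137 mM NaCl buffer. It was injected at 25 μl/min for 8 min over a 90:10 DOPC:DOPS bilayer on a silicon oxynitride chip at 20 °C. Adsorbed mass was measured at 0.5 and 1.0 μM in quadruplicate, two channels each. Kd came from fitting Bmax against concentration.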

[3] = test system: HepG2 cells; assay: α-TTP-induced secretion of NBD-tocopherol from cultured hepatocytes; type: cell-based, Human; conditions: transiently transfected HepG2; NBD-Toc fluorescence
Procedure, shortened: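 HepG2/C3A cells on collagen-coated coverslips (DMEM, 10% FBS) were transiently transfected with α-TTP variants in pcDNA3.1, with mock controls. At 30 h they received 5 μM lipoprotein-complexed NBD-tocopherol for 16–18 h at 37 °C, then 4 h in normal medium for secretion. Cells were fixed, permeabilised and DAPI-stained. NBD fluorescence was imaged at 40× over >14 fields per slide, normalised to cell number; expression was checked by Western blot.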

[4] = FRET assay of NBD-Toc transfer from α-TTP variants to SUVs; type: biochemical; conditions: for Rate of NBD-Toc transfer to SUV, Rate: PC vesicles, 0.225 μM NBD-Toc, 2 μM α-TTP, 100 μM vesicles, room temperature; for Reduction of rate of transfer to SUVs: reduction relative to wild type; for Rate of NBD-Toc transfer to SUV, Rate^mut/Rate^wt: relative to wild type
Procedure, shortened: (§1)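 Each protein (4 μM) was preloaded with 0.45 μM NBD-Toc for 15 min in SET buffer (pH 7.4). It was then stopped-flow mixed at room temperature with 200 μM acceptor vesicles of 97% liver PC and 3% TRITC-PE (finals 0.225 μM, 2 μM, 100 μM). Vesicles were sonicated SUVs (~60 nm) or extruded LUVs (150 nm). NBD quench was normalised to initial fluorescence and fitted single-exponentially.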

[5] = FRET assay of NBD-Toc transfer from α-TTP variants to LUVs; type: biochemical; conditions: for Rate of NBD-Toc transfer to LUV, Rate^mut/Rate^wt: relative to wild type; for Rate of NBD-Toc transfer to LUV, Rate: PC vesicles, 0.225 μM NBD-Toc, 2 μM α-TTP, 100 μM vesicles, room temperature
Procedure, shortened: as §1

[6] = Filtration; type: binding; conditions: compared with wild type
Procedure, shortened: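 Recombinant α-TTP (31.5 μg) was incubated with increasing concentrations of sonicated SUVs or extruded 150 nm LUVs in SET buffer for 30 min at room temperature. Mixtures were spun through 100 kDa-cutoff filters at 10,000g for 20 min to separate vesicle-bound from free protein. Protein was resolved on gels, stained with colloidal Coomassie and quantified by band densitometry.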

Row | Molecule | Kd [1] [nM] | Ads^mut/Ads^wt (0.50 μM injection) [2] | Ads^mut/Ads^wt (1.0 μM injection) [2] | Fold change in affinity ([2]; relative to wild type) | Inhibition of tocopherol secretion as compared to the wild-type TTP [3] [fold] | Rate of NBD-Toc transfer to SUV, Rate [4] [s⁻¹] | Reduction of rate of transfer to SUVs [4] [%] | Rate of NBD-Toc transfer to SUV, Rate^mut/Rate^wt [4] [%] | Rate of NBD-Toc transfer to LUV, Rate^mut/Rate^wt [5] [%] | Vesicle binding to SUVs (in words) [6] | Rate of NBD-Toc transfer to LUV, Rate [5] [s⁻¹] | Adsorption/binding to immobilized bilayers by DPI, % of wild type ([2]; injection concentration not stated) [%] | Binding to immobilized bilayers, % of WT ([2]; printed "for LUVs") [%] | Binding to immobilized bilayers, % of WT ([2]; printed "for SUVs") [%]
1 | Cc1c(C)c2c(c(C)c1O)CC[C@@](C)(CCC[C@H](C)CCC[C@H](C)CCCC(C)C)O2 [α-tocopherol] | ~25 | – | – | – | – | – | – | – | – | – | – | – | – | –
2 | F169D: α-TTP mutant, Phe169 to Asp (helix A8) (protein, UniProt P49638 1-278, looked up, variant F169D) Alpha-tocopherol transfer …: MAEARSQPSAGPQLNALPDHSPLLQPGLAALRRRAREAGVPLAPLPLTDSFLLRFLRARDFDLDLAWRLLKNYYKWRAECPEISADLHPRSIIGLLKAGYHGVLRSRDPTGSKVLIYRIAHWDPKVFTAYDVFRVSLITSELIVQEVETQRNGIKAIFDLEGWQFSHADQITPSVAKKIAAVLTDSFPLKVRGIHLINEPVIFHAVFSMIKPFLTEKIKERIHMHGNNYKQSLLQHFPDILPLEYGGEEFSMEDICQEWTNFIMKSEDYLSSISESIQ | – | 0.18 | 0.23 | 14.3 | 5 | 0.015 ± 0.002 | 88 | 12 | 0 | – | – | – | – | –
3 | F169A: α-TTP mutant, Phe169 to Ala (protein, UniProt P49638 1-278, looked up, variant F169A) Alpha-tocopherol transfer …: MAEARSQPSAGPQLNALPDHSPLLQPGLAALRRRAREAGVPLAPLPLTDSFLLRFLRARDFDLDLAWRLLKNYYKWRAECPEISADLHPRSIIGLLKAGYHGVLRSRDPTGSKVLIYRIAHWDPKVFTAYDVFRVSLITSELIVQEVETQRNGIKAIFDLEGWQFSHAAQITPSVAKKIAAVLTDSFPLKVRGIHLINEPVIFHAVFSMIKPFLTEKIKERIHMHGNNYKQSLLQHFPDILPLEYGGEEFSMEDICQEWTNFIMKSEDYLSSISESIQ | – | 0.33 | 0.51 | – | 2 | 0.067 ± 0.006 | 47 | 53 | 48 | diminished vesicle binding | 0.008 ± 0.002 | – | – | –
4 | K217A: α-TTP mutant, surface Lys217 (helix A11) to Ala (protein, UniProt P49638 1-278, looked up, variant K217A) Alpha-tocopherol transfer …: MAEARSQPSAGPQLNALPDHSPLLQPGLAALRRRAREAGVPLAPLPLTDSFLLRFLRARDFDLDLAWRLLKNYYKWRAECPEISADLHPRSIIGLLKAGYHGVLRSRDPTGSKVLIYRIAHWDPKVFTAYDVFRVSLITSELIVQEVETQRNGIKAIFDLEGWQFSHAFQITPSVAKKIAAVLTDSFPLKVRGIHLINEPVIFHAVFSMIKPFLTEAIKERIHMHGNNYKQSLLQHFPDILPLEYGGEEFSMEDICQEWTNFIMKSEDYLSSISESIQ | – | 1.71 | 1.80 | – | – | 0.130 ± 0.011 | – | 102 | 62 | essentially indistinguishable | 0.010 ± 0.004 | 171 | 180 | 171

— paper PMC3038628 (Journal of molecular biology, 2010)
